Calls of active or inactive are those of the source.
Experiments:
[1] = biological target: Adenosine kinase (Homo sapiens) (UniProt P55263); assay: Displacement of 3-(1-methyl-N-(pyridin-2-yl)-2-((4-(N-((S)-6,9,25-trioxo-29-((3aS,4S,6aR)-2-oxohexahydro-1H-thieno[3,4-d]imidazol-4-yl)-8-(4-(3-(trifluoromethyl)-3H-diazirin-3-yl)benzamido)-14,17,20-trioxa-5,10,24-triazanonacosyl)carbamimidoyl)phenylamino)methyl)-1H-benzo[d]imidazole-5-carboxamido)propanoic acid from ADK in human HepG2 cell lysate after 1 hr by capture compound based LC/MS analysis; assay type: cell-free
Chain of Adenosine kinase (Homo sapiens) (P55263 2-362 limits assumed): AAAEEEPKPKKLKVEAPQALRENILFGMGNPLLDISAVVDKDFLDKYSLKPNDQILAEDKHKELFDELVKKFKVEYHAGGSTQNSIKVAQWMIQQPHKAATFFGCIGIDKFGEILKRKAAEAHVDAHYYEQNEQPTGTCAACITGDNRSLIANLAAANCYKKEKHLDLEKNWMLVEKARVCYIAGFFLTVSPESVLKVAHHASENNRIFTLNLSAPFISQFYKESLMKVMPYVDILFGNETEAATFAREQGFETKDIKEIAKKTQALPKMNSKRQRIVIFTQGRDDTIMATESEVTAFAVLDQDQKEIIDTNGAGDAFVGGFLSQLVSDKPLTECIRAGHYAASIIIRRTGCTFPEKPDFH
Method in brief: (§1)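 Capture compound MS: 400 μg HepG2 or K562 lysate in capture buffer, precleared with streptavidin beads 30 min at 4 °C. Competition controls preincubated 30 min at 4 °C with free drug (10 μL of 1 mM). Capture compound (10 μL of 50 μM) equilibrated 1 h at 4 °C, UV-irradiated 10 min, streptavidin bead pulldown, on-bead trypsin digestion, nanoLC-MS/MS. Spectral counts compared capture vs competition (t test). HepG2 in quadruplicate, K562 in duplicate.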

[2] = biological target: T1, Ribosyldihydronicotinamide dehydrogenase [quinone] (Homo sapiens) (UniProt P16083); assay: Displacement of (S)-N4-(4-(3-(2-((4-carbamimidoylphenylamino)methyl)-1-methyl-N-(pyridin-2-yl)-1H-benzo[d]imidazole-5-carboxamido)propanamido)butyl)-N1-(15-oxo-19-((3aS,4S,6aR)-2-oxohexahydro-1H-thieno[3,4-d]imidazol-4-yl)-4,7,10-trioxa-14-azanonadecyl)-2-(4-(3-(trifluoromethyl)-3H-diazirin-3-yl)benzamido)succinamide from NQO2 in human HepG2 cell lysate at 100 uM after 1 hr by Western blot analysis; assay type: cell-free
T1 sequence (whole entry): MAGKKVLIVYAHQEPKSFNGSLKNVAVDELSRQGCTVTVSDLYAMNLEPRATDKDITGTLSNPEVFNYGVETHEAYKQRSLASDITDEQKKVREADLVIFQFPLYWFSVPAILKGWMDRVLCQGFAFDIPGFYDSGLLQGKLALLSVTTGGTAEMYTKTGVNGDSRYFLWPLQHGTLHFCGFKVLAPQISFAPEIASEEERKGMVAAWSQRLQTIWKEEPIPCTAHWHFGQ
Method in brief: (§2)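 NQO2 capture from HepG2 or K562 lysate, or from pooled human liver microsomes, with capture compound (1 h, 4 °C) after 30 min competitor preincubation. UV cross-linked 10 min and streptavidin pulldown. Detection by Western blot: anti-NQO2 1:500, then HRP anti-rabbit secondary 1:1000.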

[3] = biological target: T1, Ribosyldihydronicotinamide dehydrogenase [quinone] (Homo sapiens); assay: Displacement of (S)-N4-(2-(4-(4-(4-methyl-3-(4-(pyridin-3-yl)pyrimidin-2-ylamino)phenylcarbamoyl)benzyl)piperazin-1-yl)ethyl)-N1-(15-oxo-19-((3aS,4S,6aR)-2-oxohexahydro-1H-thieno[3,4-d]imidazol-4-yl)-4,7,10-trioxa-14-azanonadecyl)-2-(4-(3-(trifluoromethyl)-3H-diazirin-3-yl)benzamido)succinamide from human recombinant NQO2 after 1 hr by silver staining-based SDS PAGE analysis
Method in brief: (§3)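 Human recombinant NQO2 (1 μg) was preincubated 30 min at 4 °C with competitor, then capture compound was added at 5 μM final (competitors 100 μM final) and equilibrated 1 h at 4 °C. Samples were UV-irradiated 10 min, pulled down on streptavidin beads and resolved by silver-stained SDS-PAGE.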

[4] = biological target: Heterogeneous nuclear ribonucleoproteins C1/C2 (Homo sapiens) (UniProt P07910); assay: Displacement of 3-(1-methyl-N-(pyridin-2-yl)-2-((4-(N-((S)-6,9,25-trioxo-29-((3aS,4S,6aR)-2-oxohexahydro-1H-thieno[3,4-d]imidazol-4-yl)-8-(4-(3-(trifluoromethyl)-3H-diazirin-3-yl)benzamido)-14,17,20-trioxa-5,10,24-triazanonacosyl)carbamimidoyl)phenylamino)methyl)-1H-benzo[d]imidazole-5-carboxamido)propanoic acid from HNRPC in human HepG2 cell lysate after 1 hr by capture compound based LC/MS analysis; assay type: cell-free; method in brief: as §1
Chain of Heterogeneous nuclear ribonucleoproteins C1/C2 (Homo sapiens) (P07910 whole entry): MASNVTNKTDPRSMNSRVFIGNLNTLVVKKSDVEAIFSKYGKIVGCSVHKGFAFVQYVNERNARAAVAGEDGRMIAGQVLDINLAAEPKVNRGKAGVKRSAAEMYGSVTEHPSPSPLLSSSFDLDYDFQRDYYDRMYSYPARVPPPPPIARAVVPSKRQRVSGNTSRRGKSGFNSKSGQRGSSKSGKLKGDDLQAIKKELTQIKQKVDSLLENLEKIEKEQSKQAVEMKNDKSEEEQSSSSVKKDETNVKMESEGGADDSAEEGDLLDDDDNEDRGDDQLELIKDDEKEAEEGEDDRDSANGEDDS

[5] = biological target: T1, Ribosyldihydronicotinamide dehydrogenase [quinone] (Homo sapiens); assay: Displacement of (S)-N4-(4-(3-(2-((4-carbamimidoylphenylamino)methyl)-1-methyl-N-(pyridin-2-yl)-1H-benzo[d]imidazole-5-carboxamido)propanamido)butyl)-N1-(15-oxo-19-((3aS,4S,6aR)-2-oxohexahydro-1H-thieno[3,4-d]imidazol-4-yl)-4,7,10-trioxa-14-azanonadecyl)-2-(4-(3-(trifluoromethyl)-3H-diazirin-3-yl)benzamido)succinamide from human recombinant NQO2 after 1 hr by silver staining-based SDS PAGE analysis; method in brief: as §3
[6] = biological target: T1, Ribosyldihydronicotinamide dehydrogenase [quinone] (Homo sapiens); assay: Displacement of 3-(1-methyl-N-(pyridin-2-yl)-2-((4-(N-((S)-6,9,25-trioxo-29-((3aS,4S,6aR)-2-oxohexahydro-1H-thieno[3,4-d]imidazol-4-yl)-8-(4-(3-(trifluoromethyl)-3H-diazirin-3-yl)benzamido)-14,17,20-trioxa-5,10,24-triazanonacosyl)carbamimidoyl)phenylamino)methyl)-1H-benzo[d]imidazole-5-carboxamido)propanoic acid from human recombinant NQO2 after 1 hr by silver staining-based SDS PAGE analysis; method in brief: as §3
[7] = biological target: T1, Ribosyldihydronicotinamide dehydrogenase [quinone] (Homo sapiens); assay: Displacement of (S)-N4-(4-(3-(2-((4-carbamimidoylphenylamino)methyl)-1-methyl-N-(pyridin-2-yl)-1H-benzo[d]imidazole-5-carboxamido)propanamido)butyl)-N1-(15-oxo-19-((3aS,4S,6aR)-2-oxohexahydro-1H-thieno[3,4-d]imidazol-4-yl)-4,7,10-trioxa-14-azanonadecyl)-2-(4-(3-(trifluoromethyl)-3H-diazirin-3-yl)benzamido)succinamide from NQO2 in human K562 cell lysate at 100 uM after 1 hr by Western blot analysis; assay type: cell-free; method in brief: as §2
[8] = biological target: T1, Ribosyldihydronicotinamide dehydrogenase [quinone] (Homo sapiens); assay: Displacement of (S)-N4-(4-(3-(2-((4-carbamimidoylphenylamino)methyl)-1-methyl-N-(pyridin-2-yl)-1H-benzo[d]imidazole-5-carboxamido)propanamido)butyl)-N1-(15-oxo-19-((3aS,4S,6aR)-2-oxohexahydro-1H-thieno[3,4-d]imidazol-4-yl)-4,7,10-trioxa-14-azanonadecyl)-2-(4-(3-(trifluoromethyl)-3H-diazirin-3-yl)benzamido)succinamide from NQO2 in human liver microsomes after 1 hr by Western blot analysis; details: Microsome; method in brief: as §2
[9] = biological target: T1, Ribosyldihydronicotinamide dehydrogenase [quinone] (Homo sapiens); assay: Displacement of (S)-N4-(3-(3-(2-((4-carbamimidoylphenylamino)methyl)-1-methyl-N-(pyridin-2-yl)-1H-benzo[d]imidazole-5-carboxamido)propanamido)propyl)-N1-(15-oxo-19-((3aS,4S,6aR)-2-oxohexahydro-1H-thieno[3,4-d]imidazol-4-yl)-4,7,10-trioxa-14-azanonadecyl)-2-(4-(3-(trifluoromethyl)-3H-diazirin-3-yl)benzamido)succinamide from NQO2 in human HepG2 cell lysate after 1 hr by capture compound based LC/MS analysis; method in brief: as §1
[10] = biological target: T1, Ribosyldihydronicotinamide dehydrogenase [quinone] (Homo sapiens); assay: Displacement of (S)-N4-(4-(3-(2-((4-carbamimidoylphenylamino)methyl)-1-methyl-N-(pyridin-2-yl)-1H-benzo[d]imidazole-5-carboxamido)propanamido)butyl)-N1-(15-oxo-19-((3aS,4S,6aR)-2-oxohexahydro-1H-thieno[3,4-d]imidazol-4-yl)-4,7,10-trioxa-14-azanonadecyl)-2-(4-(3-(trifluoromethyl)-3H-diazirin-3-yl)benzamido)succinamide from NQO2 in human K562 cell lysate after 1 hr by capture compound based LC/MS analysis; assay type: cell-free; method in brief: as §1

Measured: Activity

Cn1c(CNc2ccc(C(=N)N)cc2)nc2cc(C(=O)N(CCC(=O)O)c3ccccn3)ccc21 [DABIGATRAN]
active: all assays above
